# Data from publication PMC3227417 (Cancer prevention research (Philadelphia, Pa.), 2009).
# Read-outs that look alike come from different tables or passages of the source.
# Legend:
# [1] = tested on: human HT-29 colon tumor xenograft; assay: HT-29 colon tumor xenograft, treatment of established tumors; assay type: in vivo, mice; conditions: for median number of days to reach a tumor weight of 2,000 mg: control 42.8 days; for median number of days to reach a tumor weight of 3,000 mg: control 52.2 days
# purified ovine COX-2 = molecular target: T1, purified ovine COX-2 (Ovis aries, UniProt P79208); assay: COX-2 colorimetric enzyme assay with purified isozyme; assay type: biochemical
# T1 sequence (P79208 17-603): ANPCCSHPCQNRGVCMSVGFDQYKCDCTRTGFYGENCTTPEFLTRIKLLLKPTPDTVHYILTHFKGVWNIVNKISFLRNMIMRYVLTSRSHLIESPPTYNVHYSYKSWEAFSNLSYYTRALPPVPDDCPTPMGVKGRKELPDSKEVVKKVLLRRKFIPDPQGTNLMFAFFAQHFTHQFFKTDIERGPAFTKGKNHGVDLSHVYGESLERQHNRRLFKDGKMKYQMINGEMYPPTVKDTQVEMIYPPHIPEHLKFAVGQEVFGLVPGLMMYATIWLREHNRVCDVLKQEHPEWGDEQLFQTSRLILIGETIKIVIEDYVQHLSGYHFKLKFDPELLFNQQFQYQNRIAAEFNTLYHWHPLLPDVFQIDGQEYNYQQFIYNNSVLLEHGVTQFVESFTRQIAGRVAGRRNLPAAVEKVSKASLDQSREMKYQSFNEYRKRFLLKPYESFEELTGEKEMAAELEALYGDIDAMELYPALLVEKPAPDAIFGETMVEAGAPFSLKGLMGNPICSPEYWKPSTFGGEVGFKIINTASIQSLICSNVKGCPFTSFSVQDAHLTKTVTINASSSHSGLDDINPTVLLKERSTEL
# purified ovine COX-1 = molecular target: T2, purified ovine COX-1 (Ovis aries, UniProt P05979); assay: COX-1 colorimetric enzyme assay with purified isozyme; assay type: biochemical
# T2 sequence (P05979 25-600): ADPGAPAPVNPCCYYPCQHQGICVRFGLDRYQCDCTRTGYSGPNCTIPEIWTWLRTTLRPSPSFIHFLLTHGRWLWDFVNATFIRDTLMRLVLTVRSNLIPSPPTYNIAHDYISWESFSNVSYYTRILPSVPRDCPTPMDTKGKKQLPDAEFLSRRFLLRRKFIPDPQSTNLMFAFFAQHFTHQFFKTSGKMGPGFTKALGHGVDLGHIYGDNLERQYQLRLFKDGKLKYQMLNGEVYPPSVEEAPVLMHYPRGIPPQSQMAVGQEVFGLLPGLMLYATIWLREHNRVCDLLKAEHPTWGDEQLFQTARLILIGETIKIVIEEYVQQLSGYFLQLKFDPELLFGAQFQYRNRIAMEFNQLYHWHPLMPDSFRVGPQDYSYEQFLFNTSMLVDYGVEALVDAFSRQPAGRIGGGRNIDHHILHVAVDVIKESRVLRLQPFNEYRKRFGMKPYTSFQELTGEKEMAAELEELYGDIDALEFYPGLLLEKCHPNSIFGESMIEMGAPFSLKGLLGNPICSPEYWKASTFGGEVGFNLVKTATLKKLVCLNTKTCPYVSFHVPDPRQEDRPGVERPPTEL
# HT-29 colon tumor cells [2] = assay: Growth assay; assay type: cell-based, human; conditions: for continuous treatment required to reach maximum potency of growth inhibition: HT-29 time course
# Method in brief: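 HT-29 cells were grown in RPMI 1640 with 5% FBS at 37°C under 5% CO2, using only cultures with >95% viability. Cells were seeded at 5,000/well, left 16 h, then treated continuously for 72 h at 37°C. Viable cell number was read as ATP luminescence (CellTiterGlo). A time course experiment used the same read-out. Mean, SE shown.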
# HT-29 colon tumor cells [3] = assay: TUNEL apoptosis assay; assay type: cell-based, human; conditions: 24 hours, vehicle 2.3%
# Method in brief: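 HT-29 cells were seeded at 2 × 10^6 per 10 cm dish and grown 48 h. Medium was then replaced with test compound or vehicle for 24 h. Cells were fixed in 4% formalin on ice for 15 min. Strand breaks were labelled with BrdUrd, detected with anti-BrdUrd Alexa Fluor 488, and nuclei stained with propidium iodide. TUNEL-positive percentage was read by flow cytometry (≥10,000 events). Mean ± SE.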
# [4] = tested on: human HT-29 colon tumor xenograft; assay: HT-29 colon tumor xenograft, treatment from day of tumor implantation; assay type: in vivo
# [5] = Pharmacokinetic study, plasma levels after single gastric gavage; assay type: in vivo, mice; conditions: for plasma level: mice, ± SD
# HT-29 colon tumor cells [6] = assay: Proliferation assay; assay type: cell-based, human; conditions: read-out: IC50 to inhibit DNA synthesis (3H-thymidine incorporation); HT-29, 72 h of treatment
# [7] = tested on: caspases 3 and 7 activity in HT-29 colon tumor cells; assay: Caspase-Glo 3/7 apoptosis assay; assay type: cell-based, human; conditions: HT-29, 25 µmol/L
# Method in brief: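 HT-29 cells were seeded at 10,000/well and grown 18–24 h before treatment. Treatment lasted 2–8 h: time course at 25 µmol/L, and dose-response at 5 h exposure. Caspase 3/7 activity was read as luminescence from substrate cleavage (Caspase-Glo 3/7).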
# NCr-nu/nu mice = assay type: in vivo
# [8] = 250 mg/kg twice daily gastric gavage, 55 days
# [9] = read-out: COX-1 IC50, purified COX-1 isozyme, arachidonic acid, 25°C, 5 min
# [10] = read-out: COX-2 IC50, purified COX-2 isozyme, arachidonic acid, 25°C, 5 min
# [11] = purified COX-1 isozyme, arachidonic acid, 25°C, 5 min
# [12] = purified COX-2 isozyme, arachidonic acid, 25°C, 5 min
Compound,"median number of days to reach a tumor weight of 2,000 mg [1] [days]","median number of days to reach a tumor weight of 3,000 mg [1] [days]",IC50 (purified ovine COX-2) [µM],IC50 (purified ovine COX-1) [µM],continuous treatment required to reach maximum potency of growth inhibition (HT-29 colon tumor cells [2]),IC50 (purified ovine COX-1; [9]) [µM],IC50 (HT-29 colon tumor cells [6]) [µM],IC50 (purified ovine COX-2; [10]) [µM],COX-1 IC50 (purified ovine COX-1; [11]),COX-2 IC50 (purified ovine COX-2; [12]),other results
"CCc1c2c(nc3ccc(OC(=O)N4CCC(N5CCCCC5)CC4)cc13)-c1cc3c(c(=O)n1C2)COC(=O)[C@]3(O)CC.Cl [Camptosar, irinotecan HCl]",48.2,58.7,,,,,,,,,
CS(=O)(=O)c1ccc(C2=C(c3ccccc3)C(=O)OC2)cc1 [Rofecoxib],,,2.7,,,,,,,,
"CSc1ccc(/C=C2/C(C)=C(CC(=O)O)c3cc(F)ccc32)cc1 [SS, sulindac sulfide]",,,,1.8,~ 2 days,,,,,,"percentage of apoptotic cells (TUNEL) (HT-29 colon tumor cells [3]; HT-29, 100 µmol/L): 7.1%; percentage of apoptotic cells (TUNEL) (HT-29 colon tumor cells [3]; HT-29, 200 µmol/L): 49.9%"
CSc1ccc(/C=C2/C(C)=C(CC(=O)NCCN(C)C)c3cc(F)ccc32)cc1 [SSA],40.8,53.2,,,~ 2 days,> 300,1.2,164,,,"mean body weight loss averaged over the duration of treatment [4, 8]: 1.1%; mean body weight loss on any given day [4, 8]: ≤ 6%; mean tumor weight ([4]; day 55, 250 mg/kg twice daily, control 2,534 mg): 1,141 mg; plasma half-life ([5]; mouse, in vivo, po, 200 mg/kg): 9.9 h; increase in potency compared with SS (growth inhibition) (HT-29 colon tumor cells [2]; HT-29 cell line): ~40 fold; optimum treatment time for caspase induction [7]: ~ 4 hours; tolerated dosage (NCr-nu/nu mice; mouse, in vivo): up to 300 mg/kg; percentage of apoptotic cells (TUNEL) (HT-29 colon tumor cells [3]; HT-29, 10 µmol/L): 3.6%; percentage of apoptotic cells (TUNEL) (HT-29 colon tumor cells [3]; HT-29, 25 µmol/L): 10.2%; percentage of apoptotic cells (TUNEL) (HT-29 colon tumor cells [3]; HT-29, 50 µmol/L): 91.8%"
"CC1=C(CC(=O)O)c2cc(F)ccc2/C1=C\c1ccc(S(C)(=O)=O)cc1 [Sulindac sulfone, sulindac sulfone]",,,> 300,> 300,,,,,lack both COX-1 and COX-2 inhibitory activity,lack both COX-1 and COX-2 inhibitory activity,
"CC1=C(CC(=O)O)c2cc(F)ccc2/C1=C\c1ccc([S+](C)[O-])cc1 (stereo not drawn) [Sulindac sulfoxide, sulindac]",,,,,,> 300,222,> 300,lack both COX-1 and COX-2 inhibitory activity,lack both COX-1 and COX-2 inhibitory activity,"plasma level ([5]; 1 h post gastric gavage of SSA (200 mg/kg)): 50 ± 40 nM; plasma level ([5]; 2 h post gastric gavage of SSA (200 mg/kg)): 60 ± 10 nM; plasma level ([5]; 4 h post gastric gavage of SSA (200 mg/kg)): 50 ± 10 nM; plasma level ([5]; 8 h post gastric gavage of SSA (200 mg/kg)): 50 ± 14 nM; plasma level ([5]; 16 h post gastric gavage of SSA (200 mg/kg)): BLD; plasma level ([5]; 24 h post gastric gavage of SSA (200 mg/kg)): BLD; tolerated dosage (NCr-nu/nu mice; mice, once daily gastric gavage, 20 days of treatment): ≤ 50 mg/kg"
